Active and inactive are the calls of the source. Unless noted, no stated cut-off is given here; in the data, active means inhibition above about 30%; inactive means the rest.
Key:
[1] = Her2 expression decrease, cell viability multiplex – SKBR3 breast tumor cells, AlphaScreen, ATP viability, primary screen (AID 461;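 active means Her2 level under about 52% in both replicate screens, with viability over 70% of control, limit read from the data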;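 on Her2 level: lower value means less Her2 protein in the cells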;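 on viability: percent of carrier control wells set as 100% viability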); settings: SKBR3 Her2 protein level, 18-24 h, measured here: SKBR3 viability, ATP luminescence, at 10 µM
[2] = molecular target: Receptor tyrosine-protein kinase erbB-2 (Homo sapiens) (UniProt P04626); experiment: as above; settings: 18-24 h, at 10 µM, stronger effect = lower value
[3] = reduced viability of SK-BR-3 breast cancer cells – cell-based, 24 h, human, pilot screen (AID 572;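 active means viability at or below 10% of carrier control in both of two separate runs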;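 further: compound exposure lasted between 18 and 24 h rather than exactly 24 h; 100% = carrier-treated control wells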); settings: SK-BR-3 viability, CellTiter-Glo luminescence, at 10 µM, stronger effect = lower value
[4] = HUVEC growth inhibition – cell-based, human, primary screen (AID 575;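 active means viability at or below 30% in both replicate assays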;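 further: 100% = median of untreated cell wells with 0.1% DMSO on each plate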); settings: HUVEC proliferation, CellTiter-Glo luminescence, 72 h; at 10 µM; stronger effect = lower value
In short: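 Test system – primary HUVEC, no more than 12 passages · Dosing – one dose, 10 µM final, 0.1% DMSO · Times – 72 h treatment at 37 °C · Measured by – ATP-based CellTiter-Glo luminescent read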

[5] = H69AR cell proliferation blockers – human, duplicate replicates, primary screen (AID 580;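 active means viability at or under a set limit in both replicates, limit being median viability minus 3 SD, cut at about 48% in these data, passing the limit was not always enough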;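 further: 100% = mean luminescence of untreated wells and 0% = no signal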); settings: H69AR lung tumor cells viability, ATP luminescence, 72 h; at 10 µM; stronger effect = lower value
[6] = MRP1 drug-resistance reversers in H69AR cells – cell-based, doxorubicin co-treatment, pilot screen (AID 601;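 active means viability loss from added drug above about 55%, and viability with drug at most 40%, in both replicates, limit read from the data, passing the limit was not always enough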); settings: CellTiter-Glo, 72 h, at 10 µM; for differential viability (reversal): stronger effect = higher value
[7] = yeast transport mutant growth inhibition pilot in 384-well plates, post-Golgi transport modulator project (AID 636; in the data active means inhibition above about 31%); settings: absorbance 615 nm, about 18 h, stronger effect = higher value
[8] = growth suppression of yeast trafficking mutant, preliminary HTS, modulators of trafficking downstream of Golgi apparatus project, 1536-format plate, OD 615 nm (AID 637); settings: yeast transport mutant growth, absorbance 615 nm, 18 h; stronger effect = higher value
[9] = H69AR cells + 2 uM doxorubicin, measured here: viability with 2 uM doxorubicin, stronger effect = lower value
[10] = H69AR cells, compound alone cytotoxicity

Chain of Receptor tyrosine-protein kinase erbB-2 (Homo sapiens) (P04626 whole entry, looked up): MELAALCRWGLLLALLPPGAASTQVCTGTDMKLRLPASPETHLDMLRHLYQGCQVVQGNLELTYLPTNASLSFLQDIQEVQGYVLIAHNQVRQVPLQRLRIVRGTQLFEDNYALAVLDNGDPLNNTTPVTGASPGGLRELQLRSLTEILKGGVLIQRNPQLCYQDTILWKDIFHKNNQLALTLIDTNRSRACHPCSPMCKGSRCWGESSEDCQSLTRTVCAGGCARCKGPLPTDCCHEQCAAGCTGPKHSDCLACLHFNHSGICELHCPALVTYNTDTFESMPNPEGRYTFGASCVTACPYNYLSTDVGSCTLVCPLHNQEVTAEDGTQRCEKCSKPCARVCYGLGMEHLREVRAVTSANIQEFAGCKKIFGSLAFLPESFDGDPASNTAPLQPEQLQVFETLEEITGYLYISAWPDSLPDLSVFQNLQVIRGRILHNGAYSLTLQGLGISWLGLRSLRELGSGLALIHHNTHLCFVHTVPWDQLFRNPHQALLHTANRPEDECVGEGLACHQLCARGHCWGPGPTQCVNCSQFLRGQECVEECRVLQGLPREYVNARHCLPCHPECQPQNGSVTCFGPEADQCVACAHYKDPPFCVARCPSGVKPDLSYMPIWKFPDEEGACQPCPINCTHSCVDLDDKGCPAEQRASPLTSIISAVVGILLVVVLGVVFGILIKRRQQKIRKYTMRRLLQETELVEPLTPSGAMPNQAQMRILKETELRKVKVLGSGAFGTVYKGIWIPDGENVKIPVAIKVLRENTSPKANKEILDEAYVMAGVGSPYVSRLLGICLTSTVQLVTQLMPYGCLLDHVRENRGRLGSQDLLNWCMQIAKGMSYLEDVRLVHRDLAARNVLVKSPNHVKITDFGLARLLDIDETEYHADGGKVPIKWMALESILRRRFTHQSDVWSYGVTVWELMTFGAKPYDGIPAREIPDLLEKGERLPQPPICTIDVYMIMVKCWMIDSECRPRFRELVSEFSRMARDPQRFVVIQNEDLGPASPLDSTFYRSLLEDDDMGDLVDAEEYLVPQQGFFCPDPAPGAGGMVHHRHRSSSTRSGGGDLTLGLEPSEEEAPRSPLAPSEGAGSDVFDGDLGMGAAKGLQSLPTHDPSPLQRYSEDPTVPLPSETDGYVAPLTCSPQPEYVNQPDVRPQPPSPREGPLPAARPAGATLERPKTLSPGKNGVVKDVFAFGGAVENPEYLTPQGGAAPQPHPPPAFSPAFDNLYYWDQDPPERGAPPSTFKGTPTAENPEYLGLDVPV

| SMILES | viability [1] | Her2 level [2] | viability [3] | viability [4] | viability [5] | differential viability (reversal) ([6]; H69AR cells + 2 uM doxorubicin) | viability [6, 9] | viability [6, 10] | inhibition [7] | inhibition [8] |
| --- | --- | --- | --- | --- | --- | --- | --- | --- | --- | --- |
| Fc1ccccc1-c1nc(-c2ccccc2)no1 | 85.5% | 69% (inactive) | 85.5% (inactive) | 81.4% (inactive) | 111% (inactive) | 19.6% (inactive) | 90.9% | 111% | 1.05% (inactive) | -3.87% (inactive) |
| Cn1cnc2c(N3CCCCC3)nccc21 | 116% | 104% (inactive) | 116% (inactive) | 87.3% (inactive) | 90.5% (inactive) | -5.21% (inactive) | 95.7% | 90.5% | -4.16% (inactive) | -1.64% (inactive) |
| Cn1c(COc2ccc(Cl)cc2)nnc1SCC(=O)NC1CCCCC1 | 77% | 108% (inactive) | 77% (inactive) | 89.5% (inactive) | 103% (inactive) | 9.25% (inactive) | 94% | 103% | 2.13% (inactive) | 20.8% (inactive) |
| CCN1C(=O)OC2(CCCCC2)C1(C)O (stereo not given) | 107% | 93.5% (inactive) | 107% (inactive) | 101% (inactive) | 105% (inactive) | 11.4% (inactive) | 94.1% | 105% | 0.13% (inactive) | -7.27% (inactive) |
| CN(c1ccccc1)C(c1ccc(F)cc1)c1nnnn1CC1CCCO1 (stereo not given) | 104% | 98% (inactive) | 104% (inactive) | 97% (inactive) | 94.1% (inactive) | 6.48% (inactive) | 87.6% | 94.1% | -4.32% (inactive) | 0.83% (inactive) |
| CCn1ncc(C2=NOC(C(=O)NCc3ccccc3)C2)c1C (stereo not given) | 91% | 82.5% (inactive) | 91% (inactive) | 43.2% (inactive) | 27.5% (active) | -33% (inactive) | 60.4% | 27.5% | -6.18% (inactive) | -1.9% (inactive) |
| O=C(c1cnn2c(C(F)(F)F)cc(-c3ccco3)nc12)N1CCc2ccccc2C1 | 76% | 112% (inactive) | 76% (inactive) | 69.9% (inactive) | 89.6% (inactive) | 3.92% (inactive) | 85.7% | 89.6% | -1.33% (inactive) | -9.37% (inactive) |
| CCOCCn1cnc2sc(C(=O)NCC(=O)OCC)c(C)c2c1=O | 95.5% | 90% (inactive) | 95.5% (inactive) | 86.6% (inactive) | 86.8% (inactive) | -1.89% (inactive) | 88.7% | 86.8% | -2.37% (inactive) | 2.9% (inactive) |
| COc1ccccc1NC(=O)N1CCCC1C(=O)NC1CCCCC1 (stereo not given) | 104% | 91.5% (inactive) | 104% (inactive) | 101% (inactive) | 80.1% (inactive) | -4.57% (inactive) | 84.7% | 80.1% | -9.32% (inactive) | -2.5% (inactive) |
| Cc1ccc(C(=O)C2COC(=O)C2)cc1 (stereo not given) | 109% | 80.5% (inactive) | 109% (inactive) | 95.7% (inactive) | 85.3% (inactive) | 3.12% (inactive) | 82.2% | 85.3% | -1.97% (inactive) | -4.84% (inactive) |
| COc1ccc(C(=O)Nc2ccc(C)cn2)c(OC)c1 | 73.5% | 77% (inactive) | 73.5% (inactive) | 102% (inactive) | 85.4% (inactive) | 11.2% (inactive) | 74.2% | 85.4% | -4.19% (inactive) | 0.98% (inactive) |
| CCOC(=O)C1CCN(C(=O)COc2ccc(Cl)cc2Cl)CC1 | 109% | 98% (inactive) | 109% (inactive) | 101% (inactive) | 96.2% (inactive) | 10.2% (inactive) | 86.1% | 96.2% | -3.64% (inactive) | -6.35% (inactive) |
| CC1(C)Cc2noc(N)c2C(C)(C)N1O | 121% | 91% (inactive) | 121% (inactive) | 89.5% (inactive) | 95.6% (inactive) | 14.8% (inactive) | 80.8% | 95.6% | -4.61% (inactive) | 2.7% (inactive) |
| N#CC1=C(N)N(c2ccccc2)C2=C(C(=O)CCC2)C1c1cccs1 (stereo not given) | 96.5% | 97.5% (inactive) | 96.5% (inactive) | 80.8% (inactive) | 70.3% (inactive) | 46.8% (inactive) | 23.5% | 70.3% | -5.95% (inactive) | 0.83% (inactive) |
| COc1ccc(NC(C)=O)cc1NC(=O)CN1CCN(c2ccccn2)CC1 | 96% | 116% (inactive) | 96% (inactive) | 96% (inactive) | 85.6% (inactive) | 5.82% (inactive) | 79.8% | 85.6% | -1.87% (inactive) | -7.9% (inactive) |
| CC(=O)Nc1ccc(Oc2cc(C#N)c(C#N)cc2N2CCCCCC2)cc1 | 108% | 76% (inactive) | 108% (inactive) | 73.5% (inactive) | 89.6% (inactive) | 21.8% (inactive) | 67.8% | 89.6% | -3.03% (inactive) | 0.95% (inactive) |

| SMILES | viability [1] | Her2 level [2] | viability [3] | viability [4] | viability [5] | differential viability (reversal) ([6]; H69AR cells + 2 uM doxorubicin) | viability [6, 9] | viability [6, 10] | inhibition [7] | inhibition [8] |
| --- | --- | --- | --- | --- | --- | --- | --- | --- | --- | --- |
| CC(C)CCNC(=O)NC(=O)CN1C(=O)NC2(CCCCC2)C1=O | 90% | 120% (inactive) | 90% (inactive) | 104% (inactive) | 96.9% (inactive) | -4.12% (inactive) | 101% | 96.9% | 1.32% (inactive) | 10.9% (inactive) |
| O=C(Nc1ccc(N2CCOCC2)cc1)c1cc2ccccc2o1 | 99.5% | 117% (inactive) | 99.5% (inactive) | 109% (inactive) | 85.7% (inactive) | 3.15% (inactive) | 82.6% | 85.7% | -0.26% (inactive) | -10.8% (inactive) |
| C=C(C)c1cccc(C(C)(C)NC(=O)Nc2ncccn2)c1 | 97.5% | 107% (inactive) | 97.5% (inactive) | 81% (inactive) | 66.7% (inactive) | -9% (inactive) | 75.7% | 66.7% | -4.08% (inactive) | -4.73% (inactive) |
| COc1ccc(CN2CC(C(=O)NCc3ccccn3)CC2=O)cc1 (stereo not given) | 92.5% | 104% (inactive) | 92.5% (inactive) | 101% (inactive) | 105% (inactive) | 9.59% (inactive) | 95.1% | 105% | -5% (inactive) | -4.03% (inactive) |
| COc1cccc(C(=O)NCc2nnc(SCC(=O)Nc3nccs3)n2-c2ccccc2)c1 | 101% | 108% (inactive) | 101% (inactive) | 92.9% (inactive) | 97.9% (inactive) | -3.27% (inactive) | 101% | 97.9% | -2.18% (inactive) | 1.17% (inactive) |
| O=C(c1ccco1)N1CCN(C(=O)c2cc3c(s2)-c2ccccc2OC3)CC1 | 91% | 113% (inactive) | 91% (inactive) | 107% (inactive) | 97% (inactive) | 2.87% (inactive) | 94.2% | 97% | 0.13% (inactive) | -1.64% (inactive) |
| CCOc1ccc(S(=O)(=O)Nc2ccccc2C(=O)Nc2ccccc2N2CCOCC2)cc1 | 104% | 97.5% (inactive) | 104% (inactive) | 74.5% (inactive) | 93.4% (inactive) | 2.71% (inactive) | 90.7% | 93.4% | -6.67% (inactive) | 3.06% (inactive) |
| CCN(CC)S(=O)(=O)c1ccc2oc(SCc3ccc(F)cc3)nc2c1 | 93.5% | 82.5% (inactive) | 93.5% (inactive) | 68.5% (inactive) | 80.1% (inactive) | -14.8% (inactive) | 95% | 80.1% | 0.54% (inactive) | -0.95% (inactive) |
| COc1ccc(NC(=O)Nc2ccc(C)cc2OC(F)F)cc1OC | 95% | 79.5% (inactive) | 95% (inactive) | 88% (inactive) | 93% (inactive) | 6.81% (inactive) | 86.1% | 93% | -3.95% (inactive) | -6.67% (inactive) |
| O=C(CSc1nnc(-c2cccs2)o1)N1CCOCC1 | 107% | 92.5% (inactive) | 107% (inactive) | 99.4% (inactive) | 96.6% (inactive) | -4.63% (inactive) | 101% | 96.6% | -3.6% (inactive) | -1.45% (inactive) |
| CC1=C(C(=O)Nc2ccccc2)C(c2cccs2)C(C#N)=C(SCC#N)N1 (stereo not given) | 104% | 96.5% (inactive) | 104% (inactive) | 64% (inactive) | 82.8% (inactive) | -13.4% (inactive) | 96.2% | 82.8% | -0.4% (inactive) | 19.2% (inactive) |
| Cc1ccc2c(c1)-c1cc(C)nn1C(c1ccc3c(c1)OCO3)N2 (stereo not given) | 100% | 100% (inactive) | 100% (inactive) | 54% (inactive) | 87.2% (inactive) | -11.2% (inactive) | 98.4% | 87.2% | -2.76% (inactive) | -3.55% (inactive) |
| COc1ccccc1CNC(=O)C1CCCN(S(=O)(=O)c2cnc[nH]2)C1 (stereo not given) | 94% | 102% (inactive) | 94% (inactive) | 105% (inactive) | 109% (inactive) | 16.7% (inactive) | 92.3% | 109% | 1.47% (inactive) | -0.98% (inactive) |
| COc1ccc2c(c1)OC(O)(C(F)F)CC2=O (stereo not given) | 116% | 107% (inactive) | 116% (inactive) | 102% (inactive) | 93.5% (inactive) | 2.35% (inactive) | 91.2% | 93.5% | -1.04% (inactive) | -2% (inactive) |
| O=c1[nH]c2ccccc2nc1NCCN1CCOCC1 | 97.5% | 87.5% (inactive) | 97.5% (inactive) | 114% (inactive) | 97.1% (inactive) | 7.97% (inactive) | 89.1% | 97.1% | -0.79% (inactive) | 3.93% (inactive) |
